Holding throughout (type): functional
Assay [1] concerns Mus musculus. The assay is described as follows: Anticonvulsant activity against maximum electric shock-induced seizure in Swiss albino mouse assessed as time spent in tonic extensor phase at 20 mg/kg, ip administered 30 mins before seizure induction by electroconvulsiometer analysis. As to conditions: route intraperitoneal. The method in brief: (§1)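 Inbred Swiss albino mice, both sexes, 25–30 g, 7-day adaptation, groups of 5, each used once, tested 10:00–16:00. Compound suspended in 0.5% Tween 80, 20 mg/kg ip 30 min before maximal electroshock; vehicle control group and ip phenytoin 20 mg/kg standard. Seconds spent in flexion, extensor and clonus phases recorded, mean ± SEM.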

Assay [2] relates to Mus musculus. Description: Anticonvulsant activity against maximum electric shock-induced seizure in Swiss albino mouse assessed as time spent in tonic flexion phase at 20 mg/kg, ip administered 30 mins before seizure induction by electroconvulsiometer analysis. As to conditions: route intraperitoneal. The method in brief: as §1
For a further assay, the system named is Candida albicans. Description: Antifungal activity against Candida albicans ATCC 10231 at 20 ug/ml after 24 hrs by cup plate method. As to conditions: ATCC 10231, 24 h, read-out: IZ. In outline: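 C. albicans spores inoculated into lukewarm Sabouraud dextrose agar (pH 5.4, autoclaved 121 °C 15 min) and poured; cups filled with compound at 20 µg/mL, methanol solvent control, Ketoconazole standard. Kept refrigerated 1 h for diffusion, then incubated 24 h at 28 °C; zone of inhibition read.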

In the next assay the test system is Staphylococcus aureus. Description: Antibacterial activity against methicillin-sensitive Staphylococcus aureus 22 at 20 ug/ml after 24 hrs by cup plate method. As to conditions: Staphylococcus aureus, 22, 24 h; read-out: IZ. The method in brief: (§2)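 Cup-plate (well diffusion) on Mueller-Hinton agar; compounds at 20 µg/mL in methanol, 20 µL per well; one well with 20 µL methanol as solvent control; Amikacin standard run alike. Held in refrigerator 1 h for diffusion, then incubated 24 h at 37 °C; zone of inhibition around cup measured.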

In assay [3] the test system is Mus musculus. Description: Anticonvulsant activity against maximum electric shock-induced seizure in Swiss albino mouse assessed as time spent in tonic clonus phase at 20 mg/kg, ip administered 30 mins before seizure induction by electroconvulsiometer analysis. As to conditions: route intraperitoneal. The method in brief:
as §1

The next assay deals with Escherichia coli. Description: Antibacterial activity against Escherichia coli K12 at 20 ug/ml after 24 hrs by cup plate method. As to conditions: K-12, 24 h, read-out: IZ. The method in brief:
as §2

On to `C=CCn1cc(C2(c3cn(CC=C)c4ccccc34)C(=O)Nc3ccccc32)c2ccccc21`, for which the Time is listed as 48 s in the assay on Mus musculus [1], 5.8 s with Mus musculus [2] and 3.6 s with Mus musculus [3]. Also, the zone of inhibition at 20 µg/mL was 11 mm in the assay on Candida albicans, 12 mm with Staphylococcus aureus and 12 mm in the assay on Escherichia coli.
For the compound `C=CCn1cc(C2(c3cn(CC=C)c4ccccc34)C(=O)Nc3ccc([N+](=O)[O-])cc32)c2ccccc21`, the Time is given as 39.2 s with Mus musculus [1], 4.8 s with Mus musculus [2] and 3.4 s with Mus musculus [3]. Moreover, the results for the zone of inhibition at 20 µg/mL with Candida albicans, in the assay with Staphylococcus aureus and in the assay with Escherichia coli were 15 mm, 10 mm and 10 mm, respectively.
`C=CCn1cc(C2(c3cn(CC=C)c4ccc(OC)cc34)C(=O)Nc3ccccc32)c2cc(OC)ccc21`: the Time in the assay with Mus musculus [1] came out at 31.8 s; with Mus musculus [2] it was 4.8 s; in the assay with Mus musculus [3], 3.2 s. Besides, the values for the zone of inhibition at 20 µg/mL with Candida albicans, in the assay with Staphylococcus aureus and in the assay with Escherichia coli were 14 mm, 12 mm and 10 mm, respectively.
`C=CCn1cc(C2(c3cn(CC=C)c4ccc(OC)cc34)C(=O)Nc3ccc(Cl)cc32)c2cc(OC)ccc21`: the Time in the assay with Mus musculus [1] turned out to be 31.6 s; with Mus musculus [2], 5.8 s; in the assay with Mus musculus [3], 3.4 s. For the same compound, the zone of inhibition at 20 µg/mL in the assay with Candida albicans came to 10 mm; in the assay on Staphylococcus aureus, 10 mm; in the assay with Escherichia coli, 11 mm.
As to `C=CCn1cc(C2(c3cn(CC=C)c4ccc(OC)cc34)C(=O)Nc3ccc(Br)cc32)c2cc(OC)ccc21`, the Time in the assay on Mus musculus [1] is reported as 39.2 s; in the assay on Mus musculus [2] it was 4.8 s; in the assay on Mus musculus [3], 3.4 s. Moreover, the zone of inhibition at 20 µg/mL is 14 mm in the assay on Candida albicans, 15 mm with Staphylococcus aureus and 14 mm with Escherichia coli.
In the case of `C=CCn1cc(C2(c3cn(CC=C)c4ccc(OC)cc34)C(=O)N(CC(=O)OCC)c3ccccc32)c2cc(OC)ccc21`, the Time was 31.6 s with Mus musculus [1], 4.8 s with Mus musculus [2] and 3.4 s with Mus musculus [3]. In addition, the zone of inhibition at 20 µg/mL with Candida albicans was 10 mm; in the assay with Staphylococcus aureus it was 12 mm; in the assay on Escherichia coli, 14 mm.
For the compound `O=C1Nc2ccccc2C1(c1cn(C/C=C/c2ccccc2)c2ccccc12)c1cn(C/C=C/c2ccccc2)c2ccccc12`, the Time with Mus musculus [1] came out at 39.6 s; in the assay on Mus musculus [2] it was 4.8 s; with Mus musculus [3], 3.6 s. For the same compound, the figures for the zone of inhibition at 20 µg/mL with Candida albicans, in the assay with Staphylococcus aureus and in the assay on Escherichia coli were 13 mm, 10 mm and 14 mm, respectively.
Turning to `CC(C)=CCn1cc(C2(c3cn(CC=C(C)C)c4ccc(Br)cc34)C(=O)Nc3ccccc32)c2cc(Br)ccc21`, the Time amounted to 39.6 s in the assay with Mus musculus [1], 4.8 s in the assay with Mus musculus [2] and 3.4 s in the assay with Mus musculus [3]. Further, the zone of inhibition at 20 µg/mL in the assay on Candida albicans worked out at 12 mm; in the assay on Staphylococcus aureus, 14 mm; in the assay on Escherichia coli, 12 mm.
In the case of `C#CCN1C(=O)C(c2cn(CC=C(C)C)c3ccc(Br)cc23)(c2cn(CC=C(C)C)c3ccc(Br)cc23)c2ccccc21`, the Time in the assay on Mus musculus [1] turned out to be 31.6 s; in the assay with Mus musculus [2], 5.4 s; in the assay with Mus musculus [3], 2.8 s. In addition, the values for the zone of inhibition at 20 µg/mL in the assay with Candida albicans, in the assay with Staphylococcus aureus and in the assay on Escherichia coli were 10 mm, 15 mm and 15 mm, respectively.
With `C#CCn1cc(C2(c3cn(CC#C)c4ccccc34)C(=O)Nc3ccccc32)c2ccccc21`, the values for the Time with Mus musculus [1], in the assay with Mus musculus [2] and in the assay on Mus musculus [3] were 39.2 s, 4.8 s and 3.2 s, respectively. The values for the zone of inhibition at 20 µg/mL in the assay with Candida albicans, in the assay on Staphylococcus aureus and with Escherichia coli were 12 mm, 11 mm and 10 mm, respectively.
Take `C#CCn1cc(C2(c3cn(CC#C)c4ccccc34)C(=O)N(Cc3ccccc3)c3ccccc32)c2ccccc21`: the Time in the assay with Mus musculus [1] worked out at 39.2 s; in the assay on Mus musculus [2], 4.8 s; in the assay with Mus musculus [3], 3.2 s. In addition, the zone of inhibition at 20 µg/mL is 13 mm in the assay with Candida albicans, 15 mm in the assay on Staphylococcus aureus and 17 mm with Escherichia coli.
With `C#CCN1C(=O)C(c2cn(CC#C)c3ccccc23)(c2cn(CC#C)c3ccccc23)c2ccccc21`, the Time amounted to 31.8 s with Mus musculus [1], 5.4 s in the assay on Mus musculus [2] and 3.6 s with Mus musculus [3]. In addition, the zone of inhibition at 20 µg/mL in the assay on Candida albicans is 12 mm; with Staphylococcus aureus, 10 mm; in the assay on Escherichia coli, 10 mm.
Take `C#CCn1c(C)c(C2(c3c(C)n(CC#C)c4ccccc34)C(=O)Nc3ccccc32)c2ccccc21`: the Time with Mus musculus [1] was found to be 31.6 s; with Mus musculus [2], 5.4 s; in the assay on Mus musculus [3] it was 2.8 s. In addition, the zone of inhibition at 20 µg/mL in the assay with Candida albicans, in the assay with Staphylococcus aureus and with Escherichia coli was 15 mm each time.
As for `NCC[C@H](O)C(=O)N[C@@H]1C[C@H](N)[C@@H](O[C@H]2O[C@H](CN)[C@@H](O)[C@H](O)[C@H]2O)[C@H](O)[C@H]1O[C@H]1O[C@H](CO)[C@@H](O)[C@H](N)[C@H]1O` [AMIKACIN], the values for the zone of inhibition at 20 µg/mL in the assay on Staphylococcus aureus and in the assay with Escherichia coli were 17 mm and 18 mm, respectively.
Consider `CC(=O)N1CCN(c2ccc(OCC3COC(Cn4ccnc4)(c4ccc(Cl)cc4Cl)O3)cc2)CC1` (centres undefined) [KETOCONAZOLE], for which the zone of inhibition at 20 µg/mL in the assay on Candida albicans is 16 mm.
Regarding `O=C1NC(=O)C(c2ccccc2)(c2ccccc2)N1` [PHENYTOIN], the results for the Time with Mus musculus [1], in the assay on Mus musculus [2] and in the assay with Mus musculus [3] were 43 s, 5.6 s and 3.4 s, respectively.

For the origin of these results see ChEMBL document CHEMBL1795234, “Practical synthesis, anticonvulsant, and antimicrobial activity of N-allyl and N-propargyl di(indolyl)indolin-2-ones” (2011).
